# Results: ChEMBL document CHEMBL5058577, “EUbOPEN Chemogenomics Library 2 (Multiplex)” (2022)
# Test system: Fibroblast
# Assay: Multiplex assay against human fibroblast
# Assay type: toxicity, cell-based
# Outline: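 Live cells were stained at seeding with Hoechst33342, BioTracker Green Microtubule Cytoskeleton Dye, MitoTracker Red and Annexin V Alexa Fluor 680. Following compound addition, they were imaged on a CQ1 microscope at 37°C and 5% CO2 and gated by CellPathfinder machine learning into Hoechst high-intensity objects or normal cells, with normal cells split into healthy, pyknosed or fragmented nuclei and pyknosed cells into mitotic or apoptotic. Tubulin, mitochondrial-mass and membrane-permeability phenotypes are per cents of healthy-nucleus cells.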
# [1] = 12 h, 1 µM, compound concentration 1 uM, replicate 1
# [2] = 12 h, 1 µM, compound concentration 1 uM, replicate 2
# [3] = 12 h, 10 µM, compound concentration 10 uM, replicate 1
# [4] = 12 h, 10 µM, compound concentration 10 uM, replicate 2
# [5] = 24 h, 1 µM, compound concentration 1 uM, replicate 1
# [6] = 24 h, 1 µM, compound concentration 1 uM, replicate 2
# [7] = 24 h, 10 µM, compound concentration 10 uM, replicate 1
# [8] = 24 h, 10 µM, compound concentration 10 uM, replicate 2
# [9] = 48 h, 1 µM, compound concentration 1 uM, replicate 1
# [10] = 48 h, 1 µM, compound concentration 1 uM, replicate 2
# [11] = 48 h, 10 µM, compound concentration 10 uM, replicate 1
# [12] = 48 h, 10 µM, compound concentration 10 uM, replicate 2
smiles,measurement,setting,value
C[C@@H]1C[C@H]2[C@@H]3CCC4=CC(=O)C=C[C@]4(C)[C@@]3(F)[C@@H](O)C[C@]2(C)[C@@]1(O)C(=O)CO [DEXAMETHASONE],Population Apoptotic (%),[1],62%
same,Population Fragmented Nuclei (%),[1],18%
same,Population Healthy Nuclei (%),[1],66%
same,Population Hoechst High Intensity Objects (%),[1],7%
same,Population Membrane Permeable-Phenotype (%),[1],0%
same,Population Mitochondria Different-Phenotype (%),[1],2%
same,Population Mitotic Cells (%),[1],37%
same,Population Normal (%),[1],92%
same,Population Pyknosed Nuclei (%),[1],15%
same,Population Tubulin-Different-Phenotype (%),[1],26%
same,Population Apoptotic (%),[2],38%
same,Population Fragmented Nuclei (%),[2],30%
same,Population Healthy Nuclei (%),[2],48%
same,Population Hoechst High Intensity Objects (%),[2],3%
same,Population Membrane Permeable-Phenotype (%),[2],9%
same,Population Mitochondria Different-Phenotype (%),[2],4%
same,Population Mitotic Cells (%),[2],61%
same,Population Normal (%),[2],96%
same,Population Pyknosed Nuclei (%),[2],20%
same,Population Tubulin-Different-Phenotype (%),[2],52%
same,Population Apoptotic (%),[3],35%
same,Population Fragmented Nuclei (%),[3],20%
same,Population Healthy Nuclei (%),[3],65%
same,Population Hoechst High Intensity Objects (%),[3],2%
same,Population Membrane Permeable-Phenotype (%),[3],1%
same,Population Mitochondria Different-Phenotype (%),[3],5%
same,Population Mitotic Cells (%),[3],65%
same,Population Normal (%),[3],98%
same,Population Pyknosed Nuclei (%),[3],13%
same,Population Tubulin-Different-Phenotype (%),[3],22%
same,Population Apoptotic (%),[4],30%
same,Population Fragmented Nuclei (%),[4],24%
same,Population Healthy Nuclei (%),[4],52%
same,Population Hoechst High Intensity Objects (%),[4],6%
same,Population Membrane Permeable-Phenotype (%),[4],4%
same,Population Mitochondria Different-Phenotype (%),[4],2%
same,Population Mitotic Cells (%),[4],69%
same,Population Normal (%),[4],93%
same,Population Pyknosed Nuclei (%),[4],23%
same,Population Tubulin-Different-Phenotype (%),[4],53%
same,Population Apoptotic (%),[5],48%
same,Population Fragmented Nuclei (%),[5],14%
same,Population Healthy Nuclei (%),[5],68%
same,Population Hoechst High Intensity Objects (%),[5],5%
same,Population Membrane Permeable-Phenotype (%),[5],1%
same,Population Mitochondria Different-Phenotype (%),[5],3%
same,Population Mitotic Cells (%),[5],52%
same,Population Normal (%),[5],94%
same,Population Pyknosed Nuclei (%),[5],17%
same,Population Tubulin-Different-Phenotype (%),[5],26%
same,Population Apoptotic (%),[6],31%
same,Population Fragmented Nuclei (%),[6],29%
same,Population Healthy Nuclei (%),[6],50%
same,Population Hoechst High Intensity Objects (%),[6],6%
same,Population Membrane Permeable-Phenotype (%),[6],4%
same,Population Mitochondria Different-Phenotype (%),[6],1%
same,Population Mitotic Cells (%),[6],68%
same,Population Normal (%),[6],93%
same,Population Pyknosed Nuclei (%),[6],19%
same,Population Tubulin-Different-Phenotype (%),[6],53%
same,Population Apoptotic (%),[7],42%
same,Population Fragmented Nuclei (%),[7],15%
same,Population Healthy Nuclei (%),[7],65%
same,Population Hoechst High Intensity Objects (%),[7],3%
same,Population Membrane Permeable-Phenotype (%),[7],1%
same,Population Mitochondria Different-Phenotype (%),[7],6%
same,Population Mitotic Cells (%),[7],57%
same,Population Normal (%),[7],96%
same,Population Pyknosed Nuclei (%),[7],18%
same,Population Tubulin-Different-Phenotype (%),[7],22%
same,Population Apoptotic (%),[8],30%
same,Population Fragmented Nuclei (%),[8],30%
same,Population Healthy Nuclei (%),[8],44%
same,Population Hoechst High Intensity Objects (%),[8],6%
same,Population Membrane Permeable-Phenotype (%),[8],10%
same,Population Mitochondria Different-Phenotype (%),[8],2%
same,Population Mitotic Cells (%),[8],69%
same,Population Normal (%),[8],93%
same,Population Pyknosed Nuclei (%),[8],24%
same,Population Tubulin-Different-Phenotype (%),[8],45%
same,Population Apoptotic (%),[9],46%
same,Population Fragmented Nuclei (%),[9],22%
same,Population Healthy Nuclei (%),[9],52%
same,Population Hoechst High Intensity Objects (%),[9],6%
same,Population Membrane Permeable-Phenotype (%),[9],2%
same,Population Mitochondria Different-Phenotype (%),[9],4%
same,Population Mitotic Cells (%),[9],53%
same,Population Normal (%),[9],93%
same,Population Pyknosed Nuclei (%),[9],24%
same,Population Tubulin-Different-Phenotype (%),[9],34%
same,Population Apoptotic (%),[10],37%
same,Population Fragmented Nuclei (%),[10],38%
same,Population Healthy Nuclei (%),[10],46%
same,Population Hoechst High Intensity Objects (%),[10],4%
same,Population Membrane Permeable-Phenotype (%),[10],4%
same,Population Mitotic Cells (%),[10],62%
same,Population Normal (%),[10],95%
same,Population Pyknosed Nuclei (%),[10],14%
same,Population Tubulin-Different-Phenotype (%),[10],53%
same,Population Apoptotic (%),[11],50%
same,Population Fragmented Nuclei (%),[11],22%
same,Population Healthy Nuclei (%),[11],55%
same,Population Hoechst High Intensity Objects (%),[11],4%
same,Population Membrane Permeable-Phenotype (%),[11],0%
same,Population Mitochondria Different-Phenotype (%),[11],7%
same,Population Mitotic Cells (%),[11],50%
same,Population Normal (%),[11],95%
same,Population Pyknosed Nuclei (%),[11],22%
same,Population Tubulin-Different-Phenotype (%),[11],19%
same,Population Apoptotic (%),[12],37%
same,Population Fragmented Nuclei (%),[12],36%
same,Population Healthy Nuclei (%),[12],43%
same,Population Hoechst High Intensity Objects (%),[12],7%
same,Population Membrane Permeable-Phenotype (%),[12],10%
same,Population Mitochondria Different-Phenotype (%),[12],0%
same,Population Mitotic Cells (%),[12],62%
same,Population Normal (%),[12],92%
same,Population Pyknosed Nuclei (%),[12],20%
same,Population Tubulin-Different-Phenotype (%),[12],39%
O=C(O)Cc1ccccc1Nc1c(Cl)cccc1Cl [DICLOFENAC],Population Apoptotic (%),[1],43%
same,Population Fragmented Nuclei (%),[1],14%
same,Population Healthy Nuclei (%),[1],67%
same,Population Hoechst High Intensity Objects (%),[1],0%
same,Population Membrane Permeable-Phenotype (%),[1],1%
same,Population Mitochondria Different-Phenotype (%),[1],6%
same,Population Mitotic Cells (%),[1],56%
same,Population Normal (%),[1],99%
same,Population Pyknosed Nuclei (%),[1],17%
same,Population Tubulin-Different-Phenotype (%),[1],25%
same,Population Apoptotic (%),[2],33%
same,Population Fragmented Nuclei (%),[2],25%
same,Population Healthy Nuclei (%),[2],49%
same,Population Hoechst High Intensity Objects (%),[2],2%
same,Population Membrane Permeable-Phenotype (%),[2],7%
same,Population Mitotic Cells (%),[2],66%
same,Population Normal (%),[2],97%
same,Population Pyknosed Nuclei (%),[2],25%
same,Population Tubulin-Different-Phenotype (%),[2],49%
same,Population Apoptotic (%),[3],32%
same,Population Fragmented Nuclei (%),[3],14%
same,Population Healthy Nuclei (%),[3],68%
same,Population Hoechst High Intensity Objects (%),[3],0%
same,Population Membrane Permeable-Phenotype (%),[3],0%
same,Population Mitochondria Different-Phenotype (%),[3],5%
same,Population Mitotic Cells (%),[3],68%
same,Population Normal (%),[3],99%
same,Population Pyknosed Nuclei (%),[3],17%
same,Population Tubulin-Different-Phenotype (%),[3],24%
same,Population Apoptotic (%),[4],38%
same,Population Fragmented Nuclei (%),[4],36%
same,Population Healthy Nuclei (%),[4],46%
same,Population Hoechst High Intensity Objects (%),[4],6%
same,Population Membrane Permeable-Phenotype (%),[4],16%
same,Population Mitochondria Different-Phenotype (%),[4],8%
same,Population Mitotic Cells (%),[4],61%
same,Population Normal (%),[4],93%
same,Population Tubulin-Different-Phenotype (%),[4],54%
same,Population Apoptotic (%),[5],52%
same,Population Fragmented Nuclei (%),[5],15%
same,Population Healthy Nuclei (%),[5],66%
same,Population Hoechst High Intensity Objects (%),[5],2%
same,Population Membrane Permeable-Phenotype (%),[5],0%
same,Population Mitochondria Different-Phenotype (%),[5],4%
same,Population Mitotic Cells (%),[5],47%
same,Population Normal (%),[5],97%
same,Population Pyknosed Nuclei (%),[5],17%
same,Population Tubulin-Different-Phenotype (%),[5],29%
same,Population Apoptotic (%),[6],35%
same,Population Fragmented Nuclei (%),[6],28%
same,Population Healthy Nuclei (%),[6],49%
same,Population Hoechst High Intensity Objects (%),[6],3%
same,Population Membrane Permeable-Phenotype (%),[6],12%
same,Population Mitochondria Different-Phenotype (%),[6],6%
same,Population Mitotic Cells (%),[6],64%
same,Population Normal (%),[6],96%
same,Population Pyknosed Nuclei (%),[6],21%
same,Population Tubulin-Different-Phenotype (%),[6],50%
same,Population Apoptotic (%),[7],30%
same,Population Fragmented Nuclei (%),[7],16%
same,Population Healthy Nuclei (%),[7],68%
same,Population Hoechst High Intensity Objects (%),[7],5%
same,Population Membrane Permeable-Phenotype (%),[7],0%
same,Population Mitochondria Different-Phenotype (%),[7],5%
same,Population Mitotic Cells (%),[7],69%
same,Population Normal (%),[7],94%
same,Population Pyknosed Nuclei (%),[7],15%
same,Population Tubulin-Different-Phenotype (%),[7],19%
same,Population Apoptotic (%),[8],50%
same,Population Fragmented Nuclei (%),[8],31%
same,Population Healthy Nuclei (%),[8],50%
same,Population Hoechst High Intensity Objects (%),[8],2%
same,Population Membrane Permeable-Phenotype (%),[8],8%
same,Population Mitochondria Different-Phenotype (%),[8],10%
same,Population Mitotic Cells (%),[8],50%
same,Population Normal (%),[8],97%
same,Population Pyknosed Nuclei (%),[8],18%
same,Population Tubulin-Different-Phenotype (%),[8],55%
same,Population Apoptotic (%),[9],85%
same,Population Fragmented Nuclei (%),[9],21%
same,Population Healthy Nuclei (%),[9],61%
same,Population Hoechst High Intensity Objects (%),[9],3%
same,Population Membrane Permeable-Phenotype (%),[9],4%
same,Population Mitochondria Different-Phenotype (%),[9],4%
same,Population Mitotic Cells (%),[9],15%
same,Population Normal (%),[9],96%
same,Population Pyknosed Nuclei (%),[9],16%
same,Population Tubulin-Different-Phenotype (%),[9],24%
same,Population Apoptotic (%),[10],57%
same,Population Fragmented Nuclei (%),[10],36%
same,Population Healthy Nuclei (%),[10],53%
same,Population Hoechst High Intensity Objects (%),[10],5%
same,Population Mitotic Cells (%),[10],42%
same,Population Normal (%),[10],94%
same,Population Pyknosed Nuclei (%),[10],10%
same,Population Tubulin-Different-Phenotype (%),[10],44%
same,Population Apoptotic (%),[11],73%
same,Population Fragmented Nuclei (%),[11],22%
same,Population Healthy Nuclei (%),[11],65%
same,Population Hoechst High Intensity Objects (%),[11],3%
same,Population Membrane Permeable-Phenotype (%),[11],0%
same,Population Mitochondria Different-Phenotype (%),[11],3%
same,Population Mitotic Cells (%),[11],26%
same,Population Normal (%),[11],96%
same,Population Pyknosed Nuclei (%),[11],12%
same,Population Tubulin-Different-Phenotype (%),[11],28%
same,Population Apoptotic (%),[12],30%
same,Population Fragmented Nuclei (%),[12],35%
same,Population Healthy Nuclei (%),[12],50%
same,Population Membrane Permeable-Phenotype (%),[12],4%
same,Population Mitochondria Different-Phenotype (%),[12],6%
same,Population Mitotic Cells (%),[12],69%
same,Population Pyknosed Nuclei (%),[12],14%
same,Population Tubulin-Different-Phenotype (%),[12],53%
